From paper PMC10162598 (Asian Pacific Journal of Cancer Prevention : APJCP, 2023) come the findings set out here.

One assay concerns HuCCT-1 (CCA cell line). Nature of the assay: Antiproliferative MTT assay, HuCCT-1. It is filed as cell-based, human. The note with it: for IC25 (concentration that inhibits cell growth by 25%) / IC50 (concentration that inhibits cell growth by 50%): HuCCT-1, MTT, 72 hours, mean±SD; for Selectivity index (SI): ratio of the IC50 in HuCCT-1 and OUMS-36T-1 cells. The essentials:
(§1)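 Cells (8,000/well; HuCCT-1 in RPMI-1640, OUMS-36T-1 in DMEM, both with 10% FBS) were preincubated 24 h at 37°C, 5% CO2, then exposed to test compound for 72 h. Natural product range was 1.95–250 µg/ml. MTT (5 mg/ml stock) was added for 3.5 h, formazan dissolved in DMSO, and A590 read. IC25/IC50 came from dose-response analysis. SI = HuCCT-1 vs OUMS-36T-1 IC50 ratio. Three experiments, triplicate.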

Assay [1] has as its system PI3K. The assay can be described thus: Western blot protein expression of PI3K in HuCCT-1. The assay is classed as cell-based, human. The note with it: HuCCT-1, 72 hours, at IC50. The essentials:
(§2)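 After 72 h exposure to test compound, HuCCT-1 cells were lysed in RIPA buffer with protease inhibitor, and protein was quantified by BCA. Lysates were resolved by SDS-PAGE and transferred to nitrocellulose. Membranes were probed overnight with primary antibodies (target and β-actin), then an AP-conjugated anti-rabbit secondary. Bands were quantified by densitometry. Three experiments, each in triplicate.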
On the technique in general: Immunoblotting shows a protein as a band on a membrane.

The test system of assay [2] is OUMS-36T-1 (normal human cell line). The assay can be described thus: Antiproliferative MTT assay, OUMS-36T-1. The assay is classed as cell-based. The settings on record: OUMS-36T-1, MTT, 72 hours, mean±SD. In outline: as §1
For the next assay, the system named is Notch1 receptor. Nature of the assay: RT-PCR mRNA expression of Notch1 receptor in HuCCT-1. It is filed as cell-based, human. The note with it: HuCCT-1, 72 hours.
Assay [3] has as its system JAG1 ligand. Nature of the assay: RT-PCR mRNA expression of JAG1 ligand in HuCCT-1. The assay is classed as cell-based, human. The settings on record: HuCCT-1, 72 hours, at IC25.
Assay [4] relates to PI3K. Nature of the assay: RT-PCR mRNA expression of PI3K in HuCCT-1. It is filed as cell-based, human. The note with it: HuCCT-1, 72 hours.
The subject of assay [5] is JAG1 ligand. Nature of the assay: Western blot protein expression of JAG1 ligand in HuCCT-1. The note with it: HuCCT-1, 72 hours, at IC25. The assay is classed as cell-based, human. In outline: as §2
Assay [6] has as its system YAP. The assay can be described thus: RT-PCR mRNA expression of YAP in HuCCT-1. The assay is classed as cell-based, human. The note with it: HuCCT-1, 72 hours.
Assay [7] concerns YAP. Nature of the assay: Western blot protein expression of YAP in HuCCT-1. It is filed as cell-based, human. The note with it: HuCCT-1, 72 hours, at IC25. In outline:
as §2

In a further assay the test system is mTOR. The assay can be described thus: Western blot protein expression of mTOR in HuCCT-1. The settings on record: HuCCT-1, 72 hours, at IC25. It is filed as cell-based, human. In outline:
as §2

Values after ≈ are worked out from the molar mass of the structure shown. Values joined by “and” are separate entries in the source; they are usually repeats but may differ in a detail not shown here. Identical values can stand only once.

Regarding `Nc1ccn([C@@H]2O[C@H](CO)[C@@H](O)C2(F)F)c(=O)n1` [Gemcitabine], in the assay on HuCCT-1 (CCA cell line), the “IC25 (concentration that inhibits cell growth by 25%)” value was determined as 0.22 ± 0.35 µg/mL (≈ 0.836 µM), the “IC50 (concentration that inhibits cell growth by 50%)” value came out at 4.97 ± 5.09 µg/mL (≈ 18.9 µM) and the “Selectivity index (SI)” value came to 14.05. Further, in the assay on PI3K [1], the “PI3K protein expression, fold” value worked out at 0.677 fold. In addition, the “IC25 (concentration that inhibits cell growth by 25%)” value in [2] worked out at 3.40 ± 5.78 µg/mL (≈ 12.9 µM). In the assay on Notch1 receptor (at IC50), the “Notch1 receptor gene expression, fold of control” value is given as 0.318 fold. Besides, the “JAG1 ligand gene expression, fold” value with JAG1 ligand [3] came to 1.344 fold. In addition, the “PI3K gene expression, fold” value in the assay on PI3K [4] (at IC25) was 1.4 fold. In addition, the “PI3K gene expression, fold” value with PI3K [4] (at IC50) came to 2.25 fold. Moreover, in the assay with JAG1 ligand [5], the “JAG1 ligand protein expression, fold” value is 0.610 fold.
For `C[C@H](NC(=O)Cc1cc(F)cc(F)c1)C(=O)N[C@H](C(=O)OC(C)(C)C)c1ccccc1` [DAPT], the “IC50 (concentration that inhibits cell growth by 50%)” value with HuCCT-1 (CCA cell line) was 88.98 µg/mL and 89.88 ± 36.11 µg/mL; in assay [2], 150.29 ± 23.79 µg/mL (≈ 348 µM).
Turning to `O=c1ncccn1[C@@H]1O[C@H](CO)[C@@H](O)[C@H]1O` [Zebularine], in the assay with HuCCT-1 (CCA cell line), the “Selectivity index (SI)” value was found to be 4.41. Further, the “YAP gene expression, fold-change” value with YAP [6] (concentration not given) is on record as 0.647 fold.
On to `C/C=C/C#CC#C/C=C/c1ccco1` [Atractylodin], for which the “IC25 (concentration that inhibits cell growth by 25%)” value with HuCCT-1 (CCA cell line) came out at 13.44 ± 6.28 µg/mL (≈ 73.8 µM); in assay [2] it was 10.08 ± 4.27 µg/mL (≈ 55.3 µM). Further, the “IC50 (concentration that inhibits cell growth by 50%)” value in [2] turned out to be 24.47 ± 8.46 µg/mL (≈ 134 µM). In addition, the “YAP gene expression, fold-change” value was 2.219 fold in the assay with YAP [6] (at high concentration (IC50)) and 0.086 fold with YAP [6] (at low concentration (IC25)). The “YAP protein expression, fold” value in the assay on YAP [7] was found to be 0.819 fold. Also, in the assay with Notch1 receptor (at IC25 and IC50 concentrations (low and high)), the “Notch1 receptor gene expression, fold of control” value turned out to be 0.042 fold. Further, the “mTOR protein expression, fold” value in the assay with mTOR was determined as 1.67 fold.
`C=C1CCC[C@]2(C)CC[C@@H](C(C)(C)O)C[C@@H]12` [β-eudesmol]: the “IC25 (concentration that inhibits cell growth by 25%)” value with HuCCT-1 (CCA cell line) worked out at 6.37 ± 2.53 µg/mL (≈ 28.6 µM); in [2], 18.12 ± 7.43 µg/mL (≈ 81.5 µM). The “Selectivity index (SI)” value in the assay on HuCCT-1 (CCA cell line) stood at 1.68. In addition, the entries for the “YAP gene expression, fold-change” value in the assay on YAP [6] (at high concentration (IC50)) and in the assay on YAP [6] (at low concentration (IC25)) were 1.978 fold and 0.280 fold, respectively.
